Bioassay records (PubChem)
CHO-K1 Ca antag: nonselective inhibitor or artifact in parental CHO-K1 cells. ATP-induced calcium, Fluo-8 fluorescence. inhibition, % at 3 µM. 0.6% of 360,000 active;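 active means inhibition above a per-plate cutoff, the plate's mean sample inhibition plus 3 SD, cut at about 24% in these data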
M1 ag parental: nonselective activator or artifact in parental CHO-K1 cells; Fluo-8 calcium fluorescence; scaled to maximal ATP response, vehicle zero; activation, % at 3 µM; 0.48% of 360,000 active; in the data active means activation above about 15%;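 further: untransfected CHO-K1 host cells lacking M1 receptor as counterscreen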
CHRM5 antagonist: blocks acetylcholine activation of human M5 receptor; P08912; CHO-hM5 cells, Fluo-8 calcium fluorescence, ACh EC80; inhibition, % at 3 µM; 0.59% of 360,000 active; AID 624040;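 active means inhibition above a per-plate cutoff, the mean of that plate's test compounds plus 3 SD, cut at about 27% in these data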
Target sequence (P08912 whole entry, looked up): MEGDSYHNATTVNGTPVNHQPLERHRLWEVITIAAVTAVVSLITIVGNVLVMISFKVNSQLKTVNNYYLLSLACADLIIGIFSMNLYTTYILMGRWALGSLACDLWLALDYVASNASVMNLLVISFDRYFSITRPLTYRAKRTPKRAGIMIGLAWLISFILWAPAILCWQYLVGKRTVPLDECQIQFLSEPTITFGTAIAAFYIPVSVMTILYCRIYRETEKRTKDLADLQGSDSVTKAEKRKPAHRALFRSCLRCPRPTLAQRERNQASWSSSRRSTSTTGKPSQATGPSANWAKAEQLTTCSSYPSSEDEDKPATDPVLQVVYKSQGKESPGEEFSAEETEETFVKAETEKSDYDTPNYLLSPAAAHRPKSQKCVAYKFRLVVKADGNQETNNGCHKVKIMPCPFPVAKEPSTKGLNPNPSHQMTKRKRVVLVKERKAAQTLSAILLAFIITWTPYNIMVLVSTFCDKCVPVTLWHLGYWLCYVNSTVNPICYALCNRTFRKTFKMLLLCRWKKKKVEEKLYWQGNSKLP
CHRM5 PAM: potentiates acetylcholine response at human M5 receptor; CHO-K1 hM5, Fluo-8 calcium, ACh EC20 PAM; 0% = ACh EC20, 100% = ACh EC100; activation, % at 3 µM; 0.3% of 360,000 active; AID 624038;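 active means activation above the run cutoff, the mean activation of all test compounds plus 3 SD, cut at about 18% in these data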
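Assay system – human M5 receptor in CHO-K1 cells · Read-out – % activation, ACh-normalized · Technique – Fluo-8 calcium fluorescence · Dosing – single-point, 3 µM nominal · Incubation – Fluo-8 loading 80 min at 37 °C plus 30 min room temperature · Repeats – singlicate, one well per test compound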
M5 ag: agonists of human muscarinic M5 receptor (CHRM5); P08912; CHO-K1 hM5 cells, Fluo-8 calcium fluorescence; 0% DMSO wells, 100% maximal acetylcholine response; activation, % at 3 µM; 0.19% of 360,000 active; AID 624037;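 active means activation above the run's mean over test compounds plus 3 SD, cut at about 23% in these data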;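 further: signal is peak over basal fluorescence ratio across the kinetic read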
CHO-K1 Ca PAM: nonselective activator or artifact in parental CHO-K1 calcium assay; ATP EC20, Fluo-8 calcium fluorescence; 0% at ATP EC20, 100% at ATP max; activation, % at 3 µM; 0.02% of 360,000 active; AID 602247;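 active means activation above the run cutoff, the mean activation of all test compounds plus 3 SD, cut at about 40% in these data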;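 further: peak over basal fluorescence ratio in a 140 s read after ATP addition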
Numbers stand for hits; - = inactive. An excerpt weighted towards active compounds, which were near 1.7% of everything screened.

SMILES | CHO-K1 Ca antag | M1 ag parental | CHRM5 antagonist | CHRM5 PAM | M5 ag | CHO-K1 Ca PAM
COc1ccc2c(c1)N(C[C@H](C)CN(C)C)c1ccccc1S2 | - | - | 60.3 | - | - | -
CN(C)S(=O)(=O)c1ccc(/C(O)=C2/C(=O)C(=O)N(Cc3cccnc3)C2c2cccs2)cc1 (stereo unspecified) | - | - | - | - | - | -
COc1ccc(N2CCN(CC(=O)NC(=O)NCc3ccco3)CC2)cc1 | - | - | - | - | - | -
Cn1nnc2c(sc3nc(N4CCOCC4)c4c(c32)CCCC4)c1=O | - | - | - | - | - | -
Cc1ccc(NS(=O)(=O)c2ccc(C(=O)OCC(=O)Nc3cc(C)on3)cc2)cc1 | - | 19 | - | - | 26 | -
CCCc1nc2c3ccccc3ccn2c1Cc1ccccc1 | - | - | 28 | - | - | -
CCN1CCN(CCn2c(=S)[nH]c3ccccc3c2=O)CC1 | - | - | 73.2 | - | - | -
Cc1oc2cc3oc(=O)c(CCC(=O)NC4CC4)c(C)c3cc2c1C | - | - | - | - | - | -
CCCCn1cc(C(=O)c2cc(Br)ccc2O)cc(C#N)c1=O | 24.1 | - | 29.0 | - | - | -
Cc1cc(C)cc(NC(=O)CN2CCCN(S(=O)(=O)c3ccc(Br)s3)CC2)c1 | - | - | - | - | - | -
CS(=O)(=O)N1CCN(c2ccccc2NC(=O)c2ccc3c(c2)OCCO3)CC1 | - | 19 | - | - | - | -
Cc1cccc(Nc2nc(N)nc(N)c2N=O)c1 | - | 28.6 | - | - | - | -
O=C(NCc1ccc2c(c1)OCO2)c1ccc2c(c1)N(Cc1c(F)cccc1Cl)C(=O)CS2 | - | - | - | - | - | -
CCOc1ccc(NC(=S)NCc2ccco2)cc1 | - | 17 | - | - | - | -
CCOC(=O)N1CCN(C(=O)c2ccc3c(c2)NC(=O)C(N2CCOCC2)S3)CC1 (stereo unspecified) | - | - | - | 19 | - | -
CCC(=O)c1ccc(OCC(=O)OCC(=O)Nc2ccc(C)c(S(=O)(=O)N3CCCCC3)c2)cc1 | - | 15.8 | - | - | - | -
C/C(=N\Nc1ccccn1)c1ccc(C#N)cc1 | - | - | - | - | - | -
Cc1ccccc1CN(C)C(C)C(=O)Nc1ccccc1F (stereo unspecified) | - | 19.0 | - | - | - | -
S=c1[nH]ncn1/N=C/c1cccc(Oc2ccccc2)c1 | - | - | - | - | - | -
Clc1ccc(SCCOCCN2CCCCC2)cc1 | - | - | - | - | - | -
O=C(O)c1ccc(-n2cccc2/C=C2/NC(=O)N(c3cccc(Cl)c3)C2=O)cc1 | - | - | - | - | - | -
CCNC(=O)C1(C)CCN(C(=O)c2ccc(C)c(F)c2)C1 (stereo unspecified) | - | - | - | - | - | -
c1ccc(CN2CCC(Nc3ncnc4sccc34)CC2)cc1 | - | - | - | - | - | -
Cc1cc(C)cc(C(=O)Nc2cccnc2)c1 | - | - | - | - | - | -
Cc1cccc(Nc2nc(N)nc(CCl)n2)c1 | - | 19.6 | - | - | - | -
SMILES | CHO-K1 Ca antag | M1 ag parental | CHRM5 antagonist | CHRM5 PAM | M5 ag | CHO-K1 Ca PAM
Cc1cc(=O)[nH]c(-c2ccccc2OC(F)(F)F)n1 | - | 18 | - | - | - | -
CCn1c(NCc2ccc(N(C)C)cc2)nc2ccccc21 | - | - | - | 18 | - | -
CCN(CC)C(=O)C1=C(C)N(CCC2=CCCCC2)C(=O)C(CC(=O)NCC2CCCCC2)C1 (stereo unspecified) | 25 | - | - | - | - | -
CCOC(=O)c1ccc(S(=O)(=O)N2CCN(C(=O)CSc3nc4ccccc4o3)CC2)cc1 | - | - | - | - | - | -
O=C(O)c1ccccc1-c1c2cc(I)c(=O)c(I)c-2oc2c(I)c(O)c(I)cc12 | 71 | 190 | 38 | - | 107 | -
CCOCCCn1cc(C(=O)c2cc(Br)ccc2O)cc(C#N)c1=O | - | - | - | - | - | -
O=C(CSc1nc2[nH]ncc2c(=O)n1-c1ccccc1)NCCc1ccccc1 | - | 17 | - | - | - | -
COc1ccc(/C(C)=N/OCC(=O)Nc2nc3ccccc3s2)cc1OC | - | 19.3 | - | - | - | -
CCCN1CCc2c(sc(NC(=S)NC(=O)c3ccccc3)c2C#N)C1 | - | 46 | - | - | - | -
CCOc1ccc(N2C(=O)CC(N3CCN(c4ccc([N+](=O)[O-])cc4)CC3)C2=O)cc1 (stereo unspecified) | - | - | - | - | - | -
O=C(OCCN1C(=O)c2ccccc2C1=O)c1ccco1 | - | - | - | 19 | - | -
CCOc1ccc(NC(=O)c2ccc(C#CC(C)(C)O)cc2)cc1 | - | - | - | - | - | -
Cc1cc2oc(C(=O)NCc3ccccc3)cc(=O)c2cc1C | - | - | 97 | - | - | -
O=C(O)c1ccc(OC(F)(F)C(F)C(F)(F)F)cc1 (stereo unspecified) | - | - | - | - | - | -
C=CCN1CN(Cc2ccco2)CNC1=S | - | - | - | - | - | -
CC(Sc1nnc(-c2cccs2)n1-c1ccccc1)C(=O)NCc1ccc2c(c1)OCO2 (stereo unspecified) | 24.0 | - | - | - | - | -
O=C(c1cc(COc2cccc3cnccc23)on1)N1CCCC(CCCO)C1 (stereo unspecified) | - | 21.9 | - | - | - | -
CCc1nnc(NC(=O)CSc2nncc(=O)n2N)s1 | - | - | - | 24 | - | -
CCCc1nc2c(=O)[nH]c3ccccc3c2o1 | - | - | - | 19 | - | -
O=C(NNC(=O)c1ccccc1F)c1cccs1 | - | - | - | - | - | -
CC(C)(C)NC(=O)C1(C)CCC(=O)N1CCCn1ccnc1 (stereo unspecified) | - | - | - | - | - | -
CCc1cccc2cc3c(N)c(C(=O)Nc4ccc(S(=O)(=O)N5CCCC5)cc4)sc3nc12 | - | 16 | - | - | - | -
COc1ccccc1NC(=O)Cc1nnc(SCC(=O)NC2CCCCC2C)n1C (stereo unspecified) | - | - | 31 | - | - | -
CCOc1ccc(-n2cc(C(=O)c3cc(Cl)ccc3O)cc(C#N)c2=O)cc1 | - | - | - | - | - | -
CC(=O)Nc1ccc2ccccc2c1 | - | - | - | - | - | -
N#CC1=C(SCC(=O)NC2CC2)NC(=O)C(C#N)C12CCCCC2 (stereo unspecified) | - | - | - | - | - | -
